Laboratory results from ChEMBL document CHEMBL2384936, “Synthesis and evaluation of antimicrobial activity of hydrazones derived from 3-oxido-1H-imidazole-4-carbohydrazides” (Eur J Med Chem, 2013).
Activity calls are given as the source filed them.

Legend:
[1] = system: Candida albicans; test: Antifungal activity against Candida albicans ATCC 10231 assessed as growth inhibition at 1 to 600 ug/mL after 18 hrs by broth microdilution method; format: functional, organism-based
[2] = system: Pseudomonas aeruginosa; test: Antibacterial activity against Pseudomonas aeruginosa NCTC 6249 assessed as growth inhibition at 1 to 600 ug/mL after 18 hrs by broth microdilution method; format: functional, organism-based
[3] = system: Staphylococcus epidermidis; test: Antibacterial activity against Staphylococcus epidermidis ATCC 12228 assessed as growth inhibition at 1 to 600 ug/mL after 18 hrs by broth microdilution method; format: functional, organism-based
[4] = system: Enterococcus faecalis; test: Antibacterial activity against Enterococcus faecalis ATCC 29212 assessed as growth inhibition at 1 to 600 ug/mL after 18 hrs by broth microdilution method; format: functional, organism-based
[5] = system: Proteus mirabilis; test: Antibacterial activity against Proteus mirabilis ATCC 29906 assessed as growth inhibition at 1 to 600 ug/mL after 18 hrs by broth microdilution method; format: functional
[6] = system: Escherichia coli; test: Antibacterial activity against Escherichia coli NCTC 8192 assessed as growth inhibition at 1 to 600 ug/mL after 18 hrs by broth microdilution method; format: functional, organism-based
[7] = system: Staphylococcus aureus; test: Antibacterial activity against Staphylococcus aureus ATCC 6538 assessed as growth inhibition at 1 to 600 ug/mL after 18 hrs by broth microdilution method; format: functional, organism-based
Summary of the method: (§1)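 Frozen stocks (-80 °C, tryptic soy broth with 15% glycerol); S. aureus subcultured on blood agar and identified by catalase, coagulase and clumping factor. Inoculum at 0.5 McFarland. DMSO-dissolved compounds 1–600 µg/mL in Mueller–Hinton broth, 37 °C 18 h, OD600 read with and without compound. MIC = lowest concentration preventing growth; triplicates, per CLSI.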

[8] = system: Proteus vulgaris; test: Antibacterial activity against Proteus vulgaris ATCC 49990 assessed as growth inhibition at 1 to 600 ug/mL after 18 hrs by broth microdilution method; format: functional, organism-based
[9] = system: Staphylococcus aureus; test: Antibacterial activity against Staphylococcus aureus ATCC 29213 assessed as growth inhibition at 1 to 600 ug/mL after 18 hrs by broth microdilution method; format: functional, organism-based; summary of the method: as §1

Measured: Activity

C/C(=N\NC(=O)c1c(C)n(Cc2ccccc2)c[n+]1[O-])c1ccccc1
inactive: [1] | [2] | [3] | [4] | [5] | [6] | [7] | [8] | [9]

COc1ccc(/C=N/NC(=O)c2c(C)n(Cc3ccccc3)c[n+]2[O-])cc1
inactive: [1] | [2] | [3] | [4] | [5] | [6] | [7] | [8] | [9]

Cc1c(C(=O)N/N=C/c2ccc(N(C)C)cc2)[n+]([O-])cn1Cc1ccccc1
inactive: [1] | [2] | [3] | [4] | [5] | [6] | [7] | [8] | [9]

Cc1c(C(=O)N/N=C/c2ccc([N+](=O)[O-])cc2)[n+]([O-])cn1Cc1ccccc1
inactive: [1] | [2] | [3] | [4] | [5] | [6] | [7] | [8] | [9]

Cc1c(C(=O)N/N=C/c2ccccc2)[n+]([O-])cn1Cc1ccccc1
inactive: [1] | [2] | [3] | [4] | [5] | [6] | [7] | [8] | [9]

Cc1c(C(=O)N/N=C/c2ccccc2O)[n+]([O-])cn1Cc1ccccc1
inactive: [1] | [2] | [3] | [4] | [5] | [6] | [7] | [8] | [9]
